Sampled rows, rich in hits. Any-hit rate of the full collection: about 2.5%.
NR2E3 ag-1: agonists of human nuclear receptor NR2E3; Q9Y5X4; GST-NR2E3/biotin-RetCOR TR-FRET, 1536-well; inhibition of corepressor binding, % at 4.78 µM; AID 2300; actives 0.12% (n = 320,000);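 active = percent inhibition above the cutoff of mean plus 3 SD of all tested compounds, set per screening campaign, cut at about 20% in these data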;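 also: 0% = DMSO wells and 100% = biotin wells as full block of FRET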
Target sequence (Q9Y5X4 whole entry, looked up): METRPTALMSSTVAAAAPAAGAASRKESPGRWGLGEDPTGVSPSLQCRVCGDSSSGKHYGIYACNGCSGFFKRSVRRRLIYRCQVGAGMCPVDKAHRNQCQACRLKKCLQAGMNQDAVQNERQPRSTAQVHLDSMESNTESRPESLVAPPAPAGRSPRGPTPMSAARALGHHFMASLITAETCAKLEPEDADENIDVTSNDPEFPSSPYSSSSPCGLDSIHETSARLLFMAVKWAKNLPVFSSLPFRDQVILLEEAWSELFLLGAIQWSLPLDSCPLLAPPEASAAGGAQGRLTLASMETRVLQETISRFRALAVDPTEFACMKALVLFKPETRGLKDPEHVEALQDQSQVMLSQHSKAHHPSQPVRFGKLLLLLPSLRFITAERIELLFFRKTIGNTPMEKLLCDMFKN
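Test system – NR2E3–RetCOR corepressor complex · Quantity – NR2E3 fusion 1.35 nM · Buffer or medium – Tris pH 7.5 · Incubation – Compound–protein incubation for 5 h at 4 °C · Technique – TR-FRET, Eu(K)-anti-GST donor, streptavidin-D2 acceptor, ex 340, em 617/671 nm · Evaluation – percent inhibition of 671/617 nm emission ratio versus biotin and DMSO controls · Plate – 1536-well format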
GalR3 antag: human GalR3 antagonism | actives 0.44% (n = 360,000) | inhibition, % at 3 µM | HEK293 GalR3-CNG cAMP membrane potential fluorescence; galR3 body fused to GalR1 C-terminus;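 active = inhibition above the screen-wide average plus 3 SD, cut at about 13% in these data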;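 also: forskolin and galanin both at EC90 stimulate the cells; cAMP rise reported by CNG channel membrane potential dye signal; 0% = forskolin plus galanin with DMSO and 100% = forskolin alone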
NadD inh: inhibitors of Staphylococcus aureus NadD; purified NadD enzyme, colorimetric absorbance read-out; inhibition, % at 20 µM; actives 0.78% (n = 360,000); AID 602399; in the data active = inhibition above about 26%
NR2E3 ag-2: activates human NR2E3 receptor; Q9Y5X4; CHO-S Gal4-NCOR/VP16-NR2E3 two-hybrid, luciferase; inhibition of corepressor binding, % at 3.98 µM; actives 0.35% (n = 360,000);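 active = inhibition above the mean of all tested compounds plus 3 SD, cut at about 70% in these data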;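 also: 0% = DMSO with NR2E3 transfected cells and 100% = cells lacking NR2E3 construct; higher means lower luciferase signal from less NR2E3 corepressor binding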
MsrA act: bovine methionine sulfoxide reductase A activation; purified bovine MsrA, absorbance read-out; activation, % at 10.6 µM; actives 0.3% (n = 360,000); AID 602163; in the data active = activation above about 7.5%;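 also: 0% = vehicle and 100% = reference activator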
MsrA inh: inhibitors of bovine MsrA | inhibition, % at 15.5 µM | AID 651718 | actives 0.75% (n = 360,000) | purified bovine MsrA, absorbance read-out; in the data active = inhibition above about 4.5%;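 also: 0% = vehicle wells with enzyme and 100% = reference inhibitor wells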
The depositor's hits bear a star.

Screening CC(C)(C)c1ccc(-n2ncc3c2CCCC3NC(=O)CCn2cncn2)cc1 (stereo unspecified) returned NR2E3 ag-1 0.6, GalR3 antag -3.7, NadD inh -2.3, NR2E3 ag-2 25.4, MsrA act -4.4 and MsrA inh -0.3.
`c1ccc(-[n+]2nc(Nc3cccc4ccccc34)sc2-c2c3ccccc3cc3ccccc23)cc1` gave NR2E3 ag-1 1.5, NadD inh 41.9*, NR2E3 ag-2 11.8 and MsrA act -3.3.
For N#C/C(=C/c1cn(-c2ccccc2)nc1-c1cccc(S(=O)(=O)N2CCOCC2)c1)C(=O)NCc1ccco1 the results were NR2E3 ag-1 -4.3, GalR3 antag -1.3, NadD inh 2.3, NR2E3 ag-2 -16.3, MsrA act -4.8 and MsrA inh -0.3.
For Cc1ccc(C(=O)N/C(=C\c2cccs2)c2nc3ccccc3[nH]2)cc1 the results were NR2E3 ag-1 -1.3, GalR3 antag 0.7, NadD inh 5.0, NR2E3 ag-2 14.3, MsrA act -8.6 and MsrA inh 4.6*.
`Cc1[nH]c2ccccc2c1CCNC(=O)c1ccc2c(c1[N+](=O)[O-])C(=O)c1ccccc1C2=O` gave NR2E3 ag-1 7.1, GalR3 antag -9.3, NadD inh 40.1*, NR2E3 ag-2 -22.5, MsrA act -3.5 and MsrA inh 0.1.
CCc1cccc(NC(=O)CCNS(=O)(=O)c2ccc3[nH]c(=O)oc3c2)c1 was read as NR2E3 ag-1 -2.0, GalR3 antag -7.9, NadD inh -7.6, NR2E3 ag-2 2.0, MsrA act -3.2 and MsrA inh -0.2.
For Cc1ccc(C(=O)OCC(=O)NC2CCCCCC2)c(C)c1 the results were GalR3 antag -2.4, NadD inh -0.4, NR2E3 ag-2 -17.8, MsrA act -6.7 and MsrA inh -0.5.
c1ccc2c(c1)OCC(CNCC1COc3ccccc3O1)O2 (stereo unspecified) was read as NR2E3 ag-1 0.1, GalR3 antag -9.8, NadD inh -5.2, NR2E3 ag-2 -8.2, MsrA act -1.6 and MsrA inh -0.3.
`CN1CCN(c2ccc(-c3ccc4ccccc4n3)cc2)CC1` gave GalR3 antag -8.4, NadD inh -2.6, NR2E3 ag-2 86.8*, MsrA act -2.3 and MsrA inh 4.1.
`CCOc1ccc(S(=O)(=O)Nc2cnc3ccccc3c2)cc1` gave NR2E3 ag-1 -0.5, GalR3 antag -8.9, NadD inh 1.8, NR2E3 ag-2 99.2*, MsrA act -2.6 and MsrA inh -0.1.
For Cc1ccccc1C(=O)Nc1ccc(C(=O)N/N=C/c2ccc(O)c(Br)c2)cc1 the results were NR2E3 ag-1 2.6, GalR3 antag -1.1, NadD inh 21.1, NR2E3 ag-2 -9.0, MsrA act -4.4 and MsrA inh 4.6*.
O=c1[nH][nH]c(C(F)(F)F)c1C=NCc1ccc(Cl)cc1 was read as NR2E3 ag-1 -4.4, GalR3 antag -3.8, NadD inh 3.3, NR2E3 ag-2 -12.9, MsrA act -0.9 and MsrA inh 0.1.
`N/C(=N\N=C\c1ccco1)SC1CC(=O)N(c2ccc(C(=O)O)cc2)C1=O` (stereo unspecified) gave NR2E3 ag-1 0.8, GalR3 antag -3.9, NadD inh -5.6, NR2E3 ag-2 -6.2, MsrA act -9.8 and MsrA inh 4.2.
Screening CC(=O)Nc1cc(Cl)c(N=Cc2ccc(O)cc2O)cc1Cl returned NR2E3 ag-1 -1.6, GalR3 antag -1.0, NadD inh 6.7, NR2E3 ag-2 8.7, MsrA act -4.2 and MsrA inh 0.8.
`CN(C)c1cc(NC(=O)CNC(C)(C)C)c2ccccc2n1` gave NR2E3 ag-1 0.1, GalR3 antag -3.1, NadD inh -0.1, NR2E3 ag-2 -30.4, MsrA act -1.3 and MsrA inh 0.6.
O=C(CN1CCC(NC(=O)C2CC2)CC1)Nc1cccc(F)c1 was read as NR2E3 ag-1 -1.6, GalR3 antag -8.1, NadD inh -8.5, NR2E3 ag-2 -21.8, MsrA act -1.4 and MsrA inh 1.2.
`Cc1ccc(S(=O)(=O)N2CCOCC2)cc1C(=O)N1CCCC1` gave NR2E3 ag-1 1.5, GalR3 antag -6.9, NadD inh 5.7, NR2E3 ag-2 7.0, MsrA act -1.0 and MsrA inh -2.1.
For CCOc1ccc(C(C)=O)cc1CSC(=N)N the results were NR2E3 ag-1 1.0, GalR3 antag 6.1, NadD inh -7.0, NR2E3 ag-2 -53.8, MsrA act -1.3 and MsrA inh 1.8.
Cc1[nH]c2c(C)cccc2c1CCNC(=O)c1ccc2c(c1[N+](=O)[O-])C(=O)c1ccccc1C2=O was read as NR2E3 ag-1 0.3, GalR3 antag -6.2, NadD inh 35.3*, NR2E3 ag-2 -30.3, MsrA act -1.0 and MsrA inh 0.8.
Screening Cc1ccc(/C=C2\CCC3=C2OC(N)=C(C#N)C3c2ccc(C)cc2)cc1 (stereo unspecified) returned NR2E3 ag-1 2.7, NadD inh 45.5*, NR2E3 ag-2 -14.5 and MsrA act -2.3.
`Clc1cccc(-c2cc3nc4c(c(N5CCOCC5)n3n2)CCCC4)c1` gave NR2E3 ag-1 -2.2, GalR3 antag -1.8, NadD inh 8.6, NR2E3 ag-2 -97.0, MsrA act -7.4 and MsrA inh 4.8*.
Cc1ccc2nc(-c3ccco3)c(Cc3cccc(F)c3)n2c1 was read as GalR3 antag -3.1, NadD inh 5.2, NR2E3 ag-2 -50.2, MsrA act -4.7 and MsrA inh 0.9.
CC(Oc1ccc(Br)cc1Cl)C(=O)Nc1ccncc1 (stereo unspecified) was read as NR2E3 ag-1 3.6, GalR3 antag -15.2, NadD inh -0.8, NR2E3 ag-2 -15.2, MsrA act -2.6 and MsrA inh -0.8.
For COc1ccc(C2/C=C\CN(C(=O)Nc3ccc(C(F)(F)F)cc3)CC(=O)N2Cc2ccc(F)cc2)cc1 (stereo unspecified) the results were NR2E3 ag-1 -3.5, NadD inh -0.1, NR2E3 ag-2 82.3* and MsrA act 0.5.
For CC(C)(C)c1ccc(OCc2ccc(C(=O)N/N=C/c3ccc(O)c(O)c3)cc2)cc1 the results were NR2E3 ag-1 -4.2, GalR3 antag -4.1, NadD inh 72.0*, NR2E3 ag-2 -125.5, MsrA act -6.5 and MsrA inh 0.6.
Screening S=c1nc(C2CCCCC2)[nH][nH]1 returned NR2E3 ag-1 -0.2, NadD inh -1.2, NR2E3 ag-2 8.8 and MsrA act -4.4.
Cc1c(O)ccc(/C=N/Nc2nc(-c3cccnc3)nc3ccccc23)c1O was read as NR2E3 ag-1 -1.3, GalR3 antag -2.8, NadD inh 36.4*, NR2E3 ag-2 -9.2, MsrA act -9.4 and MsrA inh 1.0.
`O=c1c(-c2n[nH]c(=S)o2)cccn1Cc1ccccc1` gave NR2E3 ag-1 3.9, GalR3 antag -4.0, NadD inh 5.0, NR2E3 ag-2 9.2, MsrA act 1.8 and MsrA inh 4.6*.

Assay outcomes: PubChem, several laboratories
